Data published in ChEMBL document CHEMBL3797125, “Discovery of GluN2A-Selective NMDA Receptor Positive Allosteric Modulators (PAMs): Tuning Deactivation Kinetics via Structure-Based Design” (J Med Chem, 2016).
Activity calls are given as the source filed them. The rule behind the calls is not given here.

Legend:
[1] = target: T1, Glutamate NMDA receptor; GRIN1/GRIN2A (Homo sapiens, UniProt Q05586+Q12879); assay: Positive allosteric modulation of GluN1/GluN2A NMDAR (unknown origin) expressed in Dox-inducible cells measured every 5 mins by BD calcium indicator dye based-fluorescence analysis in presence of glutamate/glycine; type: cell-based
How it was run: (§1)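 GluN2A-containing NMDAR cell line, harvested, seeded, doxycycline 2 µg/mL overnight with 500 µM ketamine for protection, then washed and loaded with calcium dye for 50 min. Compound added at 2x concentration in 2x EC30 Glu (EC30 set daily from Glu dose-response); saturating Gly throughout; fluorescence recorded over 5 min.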

[2] = target: T1, Glutamate NMDA receptor; GRIN1/GRIN2A; assay: Positive allosteric modulation of GluN1/GluN2A NMDAR (unknown origin) expressed in Dox-inducible cells at 125 uM measured every 5 mins by BD calcium indicator dye based-fluorescence analysis in presence of glutamate/glycine; type: cell-based; how it was run: as §1
human MDR1 (P-gp) = assay: Efflux ratio of permeability from basolateral to apical over apical to basolateral side in MDCK cells expressing human MDR1; type: ADME, cell-based, Canis lupus familiaris; details: dog
Glutamate receptor 2 [3] = target: T2, Glutamate receptor 2 (Homo sapiens, UniProt P42262); assay: Positive allosteric modulation of human GluA2 AMPAR flip isomer expressed in Dox-inducible cells at 125 uM measured every 5 mins by BD calcium indicator dye based-fluorescence analysis in presence of glutamate; type: cell-based
Glutamate receptor 2 [4] = target: T2, Glutamate receptor 2; assay: Positive allosteric modulation of human GluA2 AMPAR flop isomer expressed in Dox-inducible cells at 125 uM measured every 5 mins by BD calcium indicator dye based-fluorescence analysis in presence of glutamate; type: cell-based
Homo sapiens [5] = species: Homo sapiens; assay: Selectivity ratio of EC50 for human GluA2 AMPAR flop isomer to EC50 for GluN1/GluN2A NMDAR (unknown origin) expressed in Dox-inducible cells; type: cell-based
Glutamate receptor 2 [6] = target: T2, Glutamate receptor 2; assay: Positive allosteric modulation of human GluA2 AMPAR flop isomer expressed in Dox-inducible cells measured every 5 mins by BD calcium indicator dye based-fluorescence analysis in presence of glutamate; type: cell-based
Glutamate receptor 2 [7] = target: T2, Glutamate receptor 2; assay: Positive allosteric modulation of human GluA2 AMPAR flip isomer expressed in Dox-inducible cells measured every 5 mins by BD calcium indicator dye based-fluorescence analysis in presence of glutamate; type: cell-based
[8] = target: Glutamate NMDA receptor; GRIN1/GRIN2B (Homo sapiens) (UniProt Q05586+Q13224); assay: Positive allosteric modulation of GluN1/GluN2B NMDAR (unknown origin) expressed in Dox-inducible cells at 125 uM measured every 5 mins by BD calcium indicator dye based-fluorescence analysis in presence of glutamate/glycine; type: cell-based
How it was run: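 Doxycycline-induced (2 µg/mL, overnight, 500 µM ketamine) GluN2B-containing NMDAR cells, loaded with calcium dye for 50 min; compound added at 2x in 2x EC30 Glu, with saturating Gly; fluorescence recorded over 5 min. Max potentiation at 125 µM reported where no EC50 obtained; 30% denotes baseline (EC30 Glu).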

[9] = Half life in mouse at 0.3 mg/kg, iv; type: ADME, organism-based; details: in vivo
[10] = Protein binding in mouse brain; type: ADME, tissue-based; details: read-out: PB (converted)
[11] = target: Ionotropic glutamate receptor NMDA 1/2C (Homo sapiens, UniProt Q05586+Q14957); assay: Positive allosteric modulation of GluN1/GluN2C NMDAR (unknown origin) expressed in Dox-inducible cells by BD calcium indicator dye based-fluorescence analysis in presence of glutamate/glycine
[12] = Plasma protein binding in mouse; type: ADME, cell-free; details: read-out: PPB (converted)
[13] = target: Ionotropic glutamate receptor NMDA 1/2D (Homo sapiens, UniProt O15399+Q05586); assay: Positive allosteric modulation of GluN1/GluN2D NMDAR (unknown origin) expressed in Dox-inducible cells by BD calcium indicator dye based-fluorescence analysis in presence of glutamate/glycine
Plasma = assay: Fraction unbound in mouse plasma at 10 mg/kg, po measured at 1 hr; type: ADME, organism-based; details: in vivo
[14] = Blood clearance in mouse at 0.3 mg/kg, iv; type: ADME, organism-based
[15] = Oral bioavailability in mouse at 10 mg/kg; type: ADME, organism-based; details: in vivo
[16] = Lipophilicity, logD of the compound at pH 7.4; type: physicochemical; details: buffer
[17] = target: T1, Glutamate NMDA receptor; GRIN1/GRIN2A; assay: Positive allosteric modulation of GluN1/GluN2A NMDAR (unknown origin) expressed in CHO cells assessed as slowing of deactivation kinetics at 10 uM by whole-cell voltage clamp electrophysiological analysis; type: cell-based
[18] = target: T1, Glutamate NMDA receptor; GRIN1/GRIN2A; assay: Positive allosteric modulation of GluN1/GluN2A NMDAR (unknown origin) expressed in CHO cells assessed as slowing of deactivation kinetics at 100 uM by whole-cell voltage clamp electrophysiological analysis; type: cell-based
How it was run: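 Automated patch clamp of CHO cells expressing GluN1/GluN2A; sealed in high Mg2+ buffer, recorded whole-cell in zero Mg2+. Preincubation with PAM at 100 µM (or DMSO) plus 100 µM glycine for several minutes, then rapid switch to 100 µM glutamate and back. Tau from monoexponential fit of current decay; fold deactivation = PAM tau / vehicle tau.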

Homo sapiens [19] = species: Homo sapiens; assay: Selectivity ratio of EC50 for human GluA2 AMPAR flip isomer to EC50 for GluN1/GluN2A NMDAR (unknown origin) expressed in Dox-inducible cells; type: cell-based

T2 sequence (P42262 whole entry): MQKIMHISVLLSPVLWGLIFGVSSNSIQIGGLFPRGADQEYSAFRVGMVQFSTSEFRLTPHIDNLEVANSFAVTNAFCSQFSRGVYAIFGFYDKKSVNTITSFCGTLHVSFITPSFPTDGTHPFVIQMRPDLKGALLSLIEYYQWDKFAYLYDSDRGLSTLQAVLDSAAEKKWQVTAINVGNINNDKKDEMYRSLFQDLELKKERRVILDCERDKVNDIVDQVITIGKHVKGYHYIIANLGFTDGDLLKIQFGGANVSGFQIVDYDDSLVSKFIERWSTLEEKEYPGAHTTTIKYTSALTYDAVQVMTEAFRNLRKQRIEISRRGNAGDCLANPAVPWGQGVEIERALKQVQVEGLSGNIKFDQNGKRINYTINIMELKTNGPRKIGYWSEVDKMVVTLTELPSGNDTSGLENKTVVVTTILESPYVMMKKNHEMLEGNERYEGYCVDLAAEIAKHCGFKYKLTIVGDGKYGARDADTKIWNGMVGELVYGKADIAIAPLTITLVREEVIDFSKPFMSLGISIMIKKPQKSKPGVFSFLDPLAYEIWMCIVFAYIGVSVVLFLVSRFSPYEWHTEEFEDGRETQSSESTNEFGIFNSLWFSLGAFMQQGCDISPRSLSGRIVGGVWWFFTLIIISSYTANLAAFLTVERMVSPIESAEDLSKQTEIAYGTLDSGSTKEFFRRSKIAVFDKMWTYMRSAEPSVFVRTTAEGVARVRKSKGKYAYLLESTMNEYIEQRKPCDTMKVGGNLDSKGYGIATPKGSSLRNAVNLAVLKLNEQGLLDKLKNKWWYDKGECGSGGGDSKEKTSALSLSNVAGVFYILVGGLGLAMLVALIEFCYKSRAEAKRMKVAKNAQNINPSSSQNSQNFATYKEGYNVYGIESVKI
Chain of Ionotropic glutamate receptor NMDA 1/2D (O15399 whole entry, other chains not shown): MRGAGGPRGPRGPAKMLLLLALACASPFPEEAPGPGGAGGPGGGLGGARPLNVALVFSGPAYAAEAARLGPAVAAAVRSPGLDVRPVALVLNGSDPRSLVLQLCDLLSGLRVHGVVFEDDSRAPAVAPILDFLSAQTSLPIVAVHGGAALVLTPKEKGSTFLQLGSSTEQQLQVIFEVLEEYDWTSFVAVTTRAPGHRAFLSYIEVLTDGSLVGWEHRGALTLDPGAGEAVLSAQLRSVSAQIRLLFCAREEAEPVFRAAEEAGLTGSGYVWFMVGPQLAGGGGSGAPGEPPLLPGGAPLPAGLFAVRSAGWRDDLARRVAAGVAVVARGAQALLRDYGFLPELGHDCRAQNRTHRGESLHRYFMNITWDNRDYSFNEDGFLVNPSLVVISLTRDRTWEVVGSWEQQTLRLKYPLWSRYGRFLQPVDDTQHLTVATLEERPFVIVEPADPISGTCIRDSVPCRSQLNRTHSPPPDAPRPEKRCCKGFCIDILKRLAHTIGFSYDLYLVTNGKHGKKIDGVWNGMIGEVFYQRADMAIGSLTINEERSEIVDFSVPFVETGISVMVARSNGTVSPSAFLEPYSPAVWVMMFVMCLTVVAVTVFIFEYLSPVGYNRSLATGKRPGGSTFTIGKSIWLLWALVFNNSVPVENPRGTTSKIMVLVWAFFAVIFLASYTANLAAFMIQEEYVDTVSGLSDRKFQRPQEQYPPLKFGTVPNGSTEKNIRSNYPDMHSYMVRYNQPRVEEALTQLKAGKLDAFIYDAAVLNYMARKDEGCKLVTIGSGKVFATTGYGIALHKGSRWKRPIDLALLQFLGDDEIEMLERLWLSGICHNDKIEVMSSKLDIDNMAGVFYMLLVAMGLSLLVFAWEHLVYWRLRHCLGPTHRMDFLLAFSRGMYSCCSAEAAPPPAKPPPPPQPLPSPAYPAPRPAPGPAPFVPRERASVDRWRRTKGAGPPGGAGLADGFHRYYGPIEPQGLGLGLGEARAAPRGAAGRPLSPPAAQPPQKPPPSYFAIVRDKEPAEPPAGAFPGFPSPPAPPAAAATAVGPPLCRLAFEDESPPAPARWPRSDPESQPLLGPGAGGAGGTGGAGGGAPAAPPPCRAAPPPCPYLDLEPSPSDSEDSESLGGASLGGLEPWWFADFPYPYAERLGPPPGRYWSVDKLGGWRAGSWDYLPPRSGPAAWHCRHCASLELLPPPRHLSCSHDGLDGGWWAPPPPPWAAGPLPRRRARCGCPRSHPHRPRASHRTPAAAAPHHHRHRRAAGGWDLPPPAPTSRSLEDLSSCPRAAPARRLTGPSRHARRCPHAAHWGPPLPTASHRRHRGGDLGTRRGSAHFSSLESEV
Chain of Ionotropic glutamate receptor NMDA 1/2C (Q14957 whole entry, other chains not shown): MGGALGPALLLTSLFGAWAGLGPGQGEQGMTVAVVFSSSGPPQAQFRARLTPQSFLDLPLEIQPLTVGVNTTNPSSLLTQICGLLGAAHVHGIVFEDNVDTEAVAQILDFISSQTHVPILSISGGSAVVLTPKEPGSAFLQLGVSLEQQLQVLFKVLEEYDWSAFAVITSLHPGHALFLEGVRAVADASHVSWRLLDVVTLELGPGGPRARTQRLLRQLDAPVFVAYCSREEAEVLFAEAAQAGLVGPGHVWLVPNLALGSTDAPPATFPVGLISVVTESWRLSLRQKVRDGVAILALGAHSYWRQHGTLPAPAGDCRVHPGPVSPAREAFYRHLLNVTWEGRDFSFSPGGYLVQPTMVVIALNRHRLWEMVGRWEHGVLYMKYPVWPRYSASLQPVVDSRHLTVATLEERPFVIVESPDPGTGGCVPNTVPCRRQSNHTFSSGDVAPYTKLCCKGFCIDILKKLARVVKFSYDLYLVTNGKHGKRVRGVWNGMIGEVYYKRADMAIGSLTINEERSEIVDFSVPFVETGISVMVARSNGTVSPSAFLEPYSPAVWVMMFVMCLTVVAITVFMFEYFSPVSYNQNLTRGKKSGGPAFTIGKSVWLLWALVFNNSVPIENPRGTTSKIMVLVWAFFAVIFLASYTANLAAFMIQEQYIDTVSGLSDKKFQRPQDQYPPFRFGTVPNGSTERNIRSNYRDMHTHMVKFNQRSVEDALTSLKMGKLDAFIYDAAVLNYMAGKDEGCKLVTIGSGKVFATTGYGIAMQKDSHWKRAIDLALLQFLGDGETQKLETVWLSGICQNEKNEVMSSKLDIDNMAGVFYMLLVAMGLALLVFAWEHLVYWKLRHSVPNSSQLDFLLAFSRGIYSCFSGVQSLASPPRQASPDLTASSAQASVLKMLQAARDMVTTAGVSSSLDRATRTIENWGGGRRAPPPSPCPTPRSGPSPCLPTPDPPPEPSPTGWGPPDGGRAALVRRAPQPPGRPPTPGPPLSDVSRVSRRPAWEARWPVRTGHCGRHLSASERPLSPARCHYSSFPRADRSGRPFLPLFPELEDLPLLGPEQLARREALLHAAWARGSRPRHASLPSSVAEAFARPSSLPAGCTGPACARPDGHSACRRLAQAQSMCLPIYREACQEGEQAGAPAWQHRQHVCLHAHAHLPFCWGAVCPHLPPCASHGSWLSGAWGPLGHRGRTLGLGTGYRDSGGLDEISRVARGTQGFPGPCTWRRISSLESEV

Structure (SMILES)	EC50 [1] [µM]	%max [2] [%]	efflux ratio (human MDR1 (P-gp))	%max (Glutamate receptor 2 [3]) [%]	%max (Glutamate receptor 2 [4]) [%]	EC50 (Glutamate receptor 2 [6]) [µM]	EC50 (Glutamate receptor 2 [7]) [µM]	other results
CCN(Cc1cc(=O)n2c(C(C)=O)c(C)sc2n1)c1ccc(F)cc1	0.088	173	1.1	13	55	9.4		Ratio EC50 (Homo sapiens [5]): 100
CCCCc1nn2c(=O)cc(CN(CC)c3ccccc3)nc2s1	9.34	91		51	71	23.7	35.2	%max [8]: 40%
N#C[C@@H]1C[C@H]1c1c(C(F)(F)F)sc2nc(Cn3nc(C(F)(F)F)cc3Cl)cc(=O)n12	0.021		1.1	84	88	5.5	9.1	half-life [9]: 4 h; fraction unbound [10]: 0.014; EC50 [11]: 7.4 µM; fraction unbound [12]: 0.06; EC50 [13]: 6.2 µM; Cp(f) (Plasma): 17 nM; clearance [14]: 26 mL/min/kg; bioavailability [15]: 24%
CCN(Cc1cc(=O)n2nc(C)sc2n1)c1ccc(F)cc1	0.9	150	1.4	92	99	0.83	3.3	logD [16]: 2.9; %max [8]: 48%
CCNC(=O)c1c(C)sc2nc(CN(CC)c3ccc(F)cc3)cc(=O)n12	0.093	184	5.1	10	28			Activity [17]: Active
CCNC(=O)c1c(C)sc2nc(COc3ccc(F)cc3)cc(=O)n12	8.5	77	2	11	15			Activity [18]: inactive
CCN(Cc1cc(=O)n2nc(C)sc2n1)c1ccccc1	1.9	150		84	95	2	7.5	%max [8]: 35%
CCNC(=O)c1c(C)sc2nc(Cc3cccc(C(F)(F)F)c3F)cc(=O)n12	1.2	94	1.8	9	20	29.4	28.3	
C=C(C)c1c(C)sc2nc(CN(CC)c3ccc(F)cc3)cc(=O)n12	0.06	143		75	22	13	43.1	Ratio EC50 (Homo sapiens [5]): > 100
CCN(Cc1cc(=O)n2c(C#N)c(C)sc2n1)c1ccc(F)cc1	0.129	181	0.9	13	60	10.7	66.6	
CCNC(=O)c1c(C)sc2nc(Cn3nc(C(F)(F)F)cc3Cl)cc(=O)n12	0.436	120	11	8	16	73.2	37	Ratio EC50 (Homo sapiens [19]): 100
CCN(Cc1cc(=O)n2c(C(C)O)c(C)sc2n1)c1ccc(F)cc1 (racemic)	0.183	154	0.6	37	30	5.5	32.3	
CCN(Cc1cc(=O)n2c(-c3cccnc3)c(C)sc2n1)c1ccc(F)cc1	0.168	144	1.2	75	11	4.5	33.8	
O=c1cc(Cn2nc(C(F)(F)F)cc2Cl)nc2sc(C(F)(F)F)c([C@@H]3C[C@H]3CO)n12	0.073	144	1	66	41	2.5	36.1	
